From ChEMBL document CHEMBL3352208, “Semisynthetic analogues of toxiferine I and their pharmacological properties at α7 nAChRs, muscle-type nAChRs, and the allosteric binding site of muscarinic M2 receptors” (J Nat Prod, 2014) come the findings set out here.

For assay [1], the target named is T1, Neuronal acetylcholine receptor subunit alpha-7 (Homo sapiens, UniProt P36544). The assay can be described thus: Antagonist activity at human alpha7 nAChR expressed in GH3 cells by Ca2+/Fluo-4 assay. Format: cell-based.
T1 sequence (P36544 whole entry): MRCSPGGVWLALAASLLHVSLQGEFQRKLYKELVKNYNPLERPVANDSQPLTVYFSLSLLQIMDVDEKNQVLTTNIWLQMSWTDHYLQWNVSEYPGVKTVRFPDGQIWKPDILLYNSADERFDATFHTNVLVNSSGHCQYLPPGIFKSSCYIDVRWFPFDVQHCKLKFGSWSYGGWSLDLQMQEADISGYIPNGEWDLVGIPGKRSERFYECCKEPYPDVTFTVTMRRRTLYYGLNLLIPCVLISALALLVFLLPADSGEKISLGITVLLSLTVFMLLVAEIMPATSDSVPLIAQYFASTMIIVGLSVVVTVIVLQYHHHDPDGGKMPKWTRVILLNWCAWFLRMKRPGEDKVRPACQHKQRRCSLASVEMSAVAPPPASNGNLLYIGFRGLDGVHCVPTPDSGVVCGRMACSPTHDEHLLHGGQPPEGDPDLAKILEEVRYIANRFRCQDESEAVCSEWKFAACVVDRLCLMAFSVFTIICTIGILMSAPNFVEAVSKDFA
Assay [2] can be described thus: Displacement of [3H]epibatidine from Torpedo californica muscle-type nAChR after 90 mins by liquid scintillation counting. Format: tissue-based, Tetronarce californica. The procedure, abridged: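 Torpedo californica electric organ membranes, homogenised and washed in HSS, 60−70 μg per sample. Incubated with (±)-[3H]epibatidine for 90 min at 22 °C; (−)-nicotine defined nonspecific binding. Filtered through PEI-soaked GF/B filters and counted by scintillation. […] Mean ± SEM of 3–5 experiments.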
On the technique in general: Loss of bound radioactivity is the signal in a displacement assay; it reports binding, not function.

For assay [3], the target named is T2, Muscarinic acetylcholine receptor M2 (Sus scrofa, UniProt P06199).
T2 sequence (P06199 whole entry): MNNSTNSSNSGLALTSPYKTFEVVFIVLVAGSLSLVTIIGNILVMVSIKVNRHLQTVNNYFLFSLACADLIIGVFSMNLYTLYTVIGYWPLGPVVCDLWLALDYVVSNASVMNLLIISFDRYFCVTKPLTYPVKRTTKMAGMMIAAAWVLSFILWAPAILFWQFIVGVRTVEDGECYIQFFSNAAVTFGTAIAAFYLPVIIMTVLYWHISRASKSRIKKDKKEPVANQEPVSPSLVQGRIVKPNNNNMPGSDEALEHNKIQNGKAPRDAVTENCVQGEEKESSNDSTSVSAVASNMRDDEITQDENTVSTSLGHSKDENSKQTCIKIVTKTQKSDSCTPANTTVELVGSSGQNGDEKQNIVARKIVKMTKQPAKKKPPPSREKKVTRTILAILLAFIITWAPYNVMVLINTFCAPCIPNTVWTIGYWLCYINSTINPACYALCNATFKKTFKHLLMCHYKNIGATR
As to the kind of experiment: Displacement of [3H]NMS from pig muscarinic M2 receptor after 120 mins by liquid scintillation counting.

Assay [4] addresses T1, Neuronal acetylcholine receptor subunit alpha-7. The assay can be described thus: Ratio of toxiferine-I IC50 to compound IC50 for human alpha7 nAChR expressed in GH3 cells by Ca2+/Fluo-4 assay. Format: cell-based.

Turning to `CC[C@@H]1C[N+]2(Cc3ccc([N+](=O)[O-])cc3)CC[C@@]34c5ccccc5N5/C=C6/[C@H]7C[C@H]8[C@@]9(CC[N+]8(Cc8ccc([N+](=O)[O-])cc8)C[C@H]7CC)c7ccccc7N(/C=C(/[C@H]1C[C@@H]32)[C@H]54)[C@@H]69` (some centres not stated), the IC50 in assay [1] (read-out: IC50) was 21000 nM; in assay [1] (read-out: pIC50 (converted)) it was 21400 nM. This compound came in with a Ki in assay [2] of 81.9 nM. In assay [3], the EC50 came out at 49 nM.
The compound `C[N+]12CC[C@@]34c5ccccc5N5[C@@H]6OC=C7C[N+]8(C)CC[C@]9%10c%11ccccc%11N([C@@H]%11OCC=C(C1)[C@H](C[C@@H]32)[C@@H]%11[C@H]54)[C@H]9[C@H]6[C@H]7C[C@@H]%108` (some centres not stated) registered a Ki in assay [2] of 5200 nM. Also, the midpoint of the response in assay [3], the EC50, lay at 8 nM.
On to `C=CC[N+]12CC[C@@]34c5ccccc5N5/C=C6/[C@H]7C[C@H]8[C@@]9(CC[N+]8(CC=C)C[C@H]7CCO)c7ccccc7N(/C=C(/[C@@H](C[C@@H]31)[C@H](CC)C2)[C@H]54)[C@@H]69` (some centres not stated), for which the IC50 in assay [1] (read-out: IC50) was 3100 nM; in assay [1] (read-out: pIC50 (converted)) it was 3160 nM. The compound further displayed a Ki in assay [2] of 250 nM. In assay [3], the EC50 came to 12 nM.
In the case of `C=CC[N@@+]12CC[C@@]34c5ccccc5N5/C=C6/[C@H]7C[C@H]8[C@@]9(CC[N@@+]8(CC=C)C/C7=C/CO)c7ccccc7N(/C=C(/[C@@H](C[C@@H]31)/C(=C\CO)C2)[C@H]54)[C@@H]69` [ALCURONIUM], the inhibitory constant (Ki) in assay [2] was determined as 234 nM. In assay [3], the EC50 came to 2 nM.
For `CC[C@@H]1CN2CC[C@@]34c5ccccc5N5/C=C6/[C@H]7C[C@@H]8N(CC[C@@]89c8ccccc8N(/C=C(/[C@H]1C[C@H]23)[C@H]54)[C@@H]69)C[C@H]7CC`, the IC50 was 3300 nM in assay [1] (read-out: IC50) and 3310 nM in assay [1] (read-out: pIC50 (converted)). Also, in assay [2], the Ki turned out to be 669 nM. In addition, in assay [3], the EC50 was determined as 500 nM.
For `C=CC[N+]12CC[C@@]34c5ccccc5N5/C=C6/[C@H]7C[C@H]8[C@@]9(CC[N+]8(CC=C)C[C@H]7CC)c7ccccc7N(/C=C(/[C@@H](C[C@@H]31)[C@H](CC)C2)[C@H]54)[C@@H]69` (some centres not stated), the Ki in assay [2] was 75.1 nM. The EC50 in assay [3] was determined as 36 nM.
The compound `C[N+]12CC[C@@]34c5ccccc5N5/C=C6/[C@H]7C[C@H]8[C@@]9(CC[N+]8(C)C/C7=C/CO)c7ccccc7N(/C=C(/[C@@H](C[C@@H]31)/C(=C\CO)C2)[C@H]54)[C@@H]69` (some centres not stated) had a Ki in assay [2] of 14 nM. The compound further registered an EC50 in assay [3] of 96 nM.
For `C1=C2CN3CC[C@]45c6ccccc6N6[C@@H]7OCC=C8CN9CC[C@]%10%11c%12ccccc%12N([C@H](OC1)[C@@H]([C@H]64)[C@H]2C[C@H]35)[C@H]%10[C@H]7[C@H]8C[C@H]9%11` [CARACURINE V] the same measures were greater than 100000 nM and 436 nM.
Take `CC[C@@H]1C[N+]2(C)CC[C@@]34c5ccccc5N5/C=C6/[C@H]7C[C@H]8[C@@]9(CC[N+]8(C)C[C@H]7CCO)c7ccccc7N(/C=C(/[C@H]1C[C@@H]32)[C@H]54)[C@@H]69` (some centres not stated): the IC50 in assay [1] (read-out: IC50) was 590 nM; in assay [1] (read-out: pIC50 (converted)), 603 nM. The same compound displayed a Ki in assay [2] of 455 nM. In addition, a half-maximal effect in assay [3] (EC50) was put at 320 nM. Besides, the Ratio IC50 in assay [4] was found to be 10.
Consider `C=CC[N+]12CC[C@@]34c5ccccc5N5[C@@H]6OC=C7C[N+]8(CC=C)CC[C@]9%10c%11ccccc%11N([C@@H]%11OCC=C(C1)[C@H](C[C@@H]32)[C@@H]%11[C@H]54)[C@H]9[C@H]6[C@H]7C[C@@H]%108` (some centres not stated), for which affinity in assay [2] was put at a Ki of 1500 nM. The same compound returned an EC50 in assay [3] of 11 nM.
With `CC[C@@H]1C[N+]2(C)CC[C@@]34c5ccccc5N5/C=C6/[C@H]7C[C@H]8[C@@]9(CC[N+]8(C)C[C@H]7CC)c7ccccc7N(/C=C(/[C@H]1C[C@@H]32)[C@H]54)[C@@H]69` (some centres not stated), the IC50 in assay [1] (read-out: IC50) is 820 nM; in assay [1] (read-out: pIC50 (converted)), 813 nM. This compound also returned a Ki in assay [2] of 150 nM. This compound also registered an EC50 in assay [3] of 260 nM. In addition, in assay [4], the Ratio IC50 stood at 10.
On to `CC[C@@H]1C[N+]2(Cc3ccc([N+](=O)[O-])cc3)CC[C@@]34c5ccccc5N5/C=C6/[C@H]7C[C@H]8[C@@]9(CC[N+]8(Cc8ccc([N+](=O)[O-])cc8)C[C@H]7CCO)c7ccccc7N(/C=C(/[C@H]1C[C@@H]32)[C@H]54)[C@@H]69` (some centres not stated), for which the IC50 in assay [1] (read-out: IC50) was 4200 nM; in assay [1] (read-out: pIC50 (converted)), 4170 nM. Besides, affinity in assay [2] was put at a Ki of 290 nM. In assay [3], this compound registered an EC50 of 32 nM.
For `CC[C@@H]1CN2CC[C@@]34c5ccccc5N5/C=C6/[C@H]7C[C@@H]8N(CC[C@@]89c8ccccc8N(/C=C(/[C@H]1C[C@H]23)[C@H]54)[C@@H]69)C[C@H]7CCO` the same measures were 2200 nM, 2340 nM, 390 nM and 410 nM.

What is called Ki is the equilibrium dissociation constant of an inhibitor or competing ligand from its target. A lower Ki goes with higher affinity. As usually defined, the EC50 is the concentration needed to bring the measured effect to its halfway point.
